Results published in ChEMBL document CHEMBL1153566, “5-Benzylidene-hydantoins: synthesis and antiproliferative activity on A549 lung cancer cell line” (Eur J Med Chem, 2009).
Activity calls are given as the source filed them. The rule behind the calls is not given here.

How the values were obtained:
A549 [1] = assay: Induction of p53 protein expression in human A549 cells at 20 uM after 48 hrs by Western blot relative to untreated control; assay type: functional
How it was run: (§1)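 A549 cells (RPMI 1640, 2 mM glutamine, 10% FBS, 37 °C, 5% CO2) treated with compound; lysate proteins (50 µg) run on 5–15% SDS–PAGE, blotted to nitrocellulose, probed with mouse anti-human p53 (DO1) and anti-GAPDH monoclonals, then HRP secondary. p53 level given as fold increase over control; mean ± SD of three independent experiments, one-tailed Student's t-test.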

A549 [2] = assay: Antiproliferative activity against human A549 cells at 20 uM after 72 hrs by trypan blue exclusion method; assay type: functional; details: A549, 72 h
A549 [3] = assay: Induction of p53 protein expression in human A549 cells at 10 uM after 72 hrs by Western blot relative to untreated control; assay type: functional; how it was run: as §1
A549 [4] = assay: Induction of p53 protein expression in human A549 cells at 10 uM after 48 hrs by Western blot relative to untreated control; assay type: functional; how it was run: as §1
A549 [5] = assay: Induction of p53 protein expression in human A549 cells at 20 uM after 72 hrs by Western blot relative to untreated control; assay type: functional; how it was run: as §1
A549 [6] = assay: Cell cycle arrest in human A549 cells assessed as accumulation at S phase; assay type: functional, cell-based
[7] = molecular target: Epidermal growth factor receptor (Homo sapiens, UniProt P00533); assay: Inhibition of EGFR autophosphorylation in human A549 cells
A549 [8] = assay: Induction of DNA damage in human A549 cells; assay type: functional, cell-based

Sequence of Epidermal growth factor receptor (P00533 whole entry): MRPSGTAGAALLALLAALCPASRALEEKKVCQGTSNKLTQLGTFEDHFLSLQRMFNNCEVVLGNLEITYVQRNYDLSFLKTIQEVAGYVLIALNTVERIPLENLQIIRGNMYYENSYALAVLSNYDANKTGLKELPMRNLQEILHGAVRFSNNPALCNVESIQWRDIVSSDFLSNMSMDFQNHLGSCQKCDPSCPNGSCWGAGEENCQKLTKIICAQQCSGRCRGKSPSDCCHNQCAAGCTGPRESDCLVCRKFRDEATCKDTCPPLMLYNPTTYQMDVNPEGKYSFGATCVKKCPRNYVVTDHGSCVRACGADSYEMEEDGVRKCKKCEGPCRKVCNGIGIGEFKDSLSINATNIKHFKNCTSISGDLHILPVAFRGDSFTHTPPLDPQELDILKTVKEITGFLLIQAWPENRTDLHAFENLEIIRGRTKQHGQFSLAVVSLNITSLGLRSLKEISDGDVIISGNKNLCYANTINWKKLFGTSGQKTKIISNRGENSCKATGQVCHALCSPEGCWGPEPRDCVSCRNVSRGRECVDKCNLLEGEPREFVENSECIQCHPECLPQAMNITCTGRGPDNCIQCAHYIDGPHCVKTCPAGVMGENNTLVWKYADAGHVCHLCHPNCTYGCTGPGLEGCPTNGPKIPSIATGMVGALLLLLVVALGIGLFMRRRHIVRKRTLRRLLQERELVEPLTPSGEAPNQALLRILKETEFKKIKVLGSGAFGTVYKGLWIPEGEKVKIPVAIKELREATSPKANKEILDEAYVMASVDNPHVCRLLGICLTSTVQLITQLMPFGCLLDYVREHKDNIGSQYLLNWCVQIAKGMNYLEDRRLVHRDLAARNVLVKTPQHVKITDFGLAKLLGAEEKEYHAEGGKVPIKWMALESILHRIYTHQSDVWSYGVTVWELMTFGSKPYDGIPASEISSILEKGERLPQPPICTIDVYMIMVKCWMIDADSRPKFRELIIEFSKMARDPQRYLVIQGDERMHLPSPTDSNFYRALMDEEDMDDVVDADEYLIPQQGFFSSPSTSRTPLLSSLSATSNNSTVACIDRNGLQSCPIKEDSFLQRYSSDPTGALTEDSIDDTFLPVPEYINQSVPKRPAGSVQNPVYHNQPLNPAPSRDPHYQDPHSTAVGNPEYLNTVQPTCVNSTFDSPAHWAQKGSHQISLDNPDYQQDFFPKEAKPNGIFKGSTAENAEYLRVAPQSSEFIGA

SMILES: O=C1NC(=O)N(CCc2ccccc2)/C1=C/c1cccc(O)c1
- fold change (FC) (A549 [1]): 0.9
- inhibition at 20 µM (A549 [2]): 28%

SMILES: CCCCN1C(=O)NC(=O)/C1=C/c1ccccc1
- inhibition at 20 µM (A549 [2]): 18%

SMILES: O=C1NC(=O)N(CCc2cccc(Cl)c2)/C1=C\c1ccccc1
- fold change (FC) (A549 [3]): 1.1
- fold change (FC) (A549 [4]): 0.7
- fold change (FC) (A549 [1]): 1.5
- fold change (FC) (A549 [5]): 2.2
- inhibition at 20 µM (A549 [2]): 49%

SMILES: CC(=O)Nc1ccc(/C=C2\C(=O)NC(=O)N2CCc2ccccc2)cc1
- fold change (FC) (A549 [1]): 1.7
- inhibition at 20 µM (A549 [2]): 39%

SMILES: O=C1NC(=O)N(CCc2ccccc2)/C1=C\c1ccc(O)cc1
- fold change (FC) (A549 [3]): 1.7
- fold change (FC) (A549 [4]): 0.9
- fold change (FC) (A549 [1]): 1.5
- fold change (FC) (A549 [5]): 2.7
- inhibition at 20 µM (A549 [2]): 44%

SMILES: O=C1NC(=O)N(CCc2ccccc2)/C1=C/c1cccc(Cl)c1
- inhibition at 20 µM (A549 [2]): 35%

SMILES: CN1C(=O)NC(=O)/C1=C\c1ccccc1
- fold change (FC) (A549 [1]): 1.1
- inhibition at 20 µM (A549 [2]): 5.7%

SMILES: O=C1NC(=O)N(Cc2ccccc2)/C1=C/c1ccccc1
- inhibition at 20 µM (A549 [2]): 2.9%

SMILES: O=C1NC(=O)N(Cc2ccccc2)/C1=C\c1ccccc1
- fold change (FC) (A549 [3]): 1.8
- fold change (FC) (A549 [4]): 1.1
- fold change (FC) (A549 [1]): 1.7
- fold change (FC) (A549 [5]): 2.6
- inhibition at 20 µM (A549 [2]): 42%

SMILES: CCCCN1C(=O)NC(=O)/C1=C\c1ccc(Cl)cc1
- inhibition at 20 µM (A549 [2]): 29%

SMILES: CCCCCCN1C(=O)NC(=O)/C1=C/c1ccccc1
- inhibition at 20 µM (A549 [2]): 0%

SMILES: O=C1NC(=O)N(Cc2ccccc2)/C1=C\c1ccc(O)cc1
- fold change (FC) (A549 [1]): 2
- inhibition at 20 µM (A549 [2]): 32%

SMILES: O=C1NC(=O)N(CCc2ccccc2)/C1=C\c1cccc(Cl)c1
- fold change (FC) (A549 [3]): 1.4
- fold change (FC) (A549 [4]): 0.9
- fold change (FC) (A549 [1]): 1.2
- fold change (FC) (A549 [5]): 1.9
- inhibition at 20 µM (A549 [2]): 43%

SMILES: O=C1NC(=O)N(CCc2ccccc2)[C@@H]1Cc1ccccc1
- fold change (FC) (A549 [1]): 1
- inhibition at 20 µM (A549 [2]): 7.2%

SMILES: CCCCCCN1C(=O)NC(=O)/C1=C\c1ccccc1
- inhibition at 20 µM (A549 [2]): 14%

SMILES: CN1C(=O)NC(=O)/C1=C/c1ccccc1
- fold change (FC) (A549 [1]): 1
- inhibition at 20 µM (A549 [2]): 16%

SMILES: CCCCN1C(=O)NC(=O)/C1=C\c1ccccc1
- inhibition at 20 µM (A549 [2]): 6.8%

SMILES: O=C1NC(=O)N(CCc2ccccc2)/C1=C/c1ccc(O)cc1
- fold change (FC) (A549 [3]): 1.4
- fold change (FC) (A549 [4]): 1
- fold change (FC) (A549 [1]): 2.3
- Activity (A549 [6]): Active
- fold change (FC) (A549 [5]): 3.2
- inhibition at 20 µM (A549 [2]): 53%
- IC50 [7]: 19 µM
- Activity (A549 [8]): Active

SMILES: O=C1NC(=O)N(CCc2ccccc2)/C1=C/c1ccccc1
- fold change (FC) (A549 [1]): 1.2
- inhibition at 20 µM (A549 [2]): 9.4%

SMILES: O=C1NC(=O)N(Cc2ccccc2)/C1=C/c1ccc(O)cc1
- fold change (FC) (A549 [1]): 1.8
- inhibition at 20 µM (A549 [2]): 41%

SMILES: O=C1NC(=O)N(CCc2ccccc2)/C1=C\c1cccc(O)c1
- fold change (FC) (A549 [1]): 1.1
- inhibition at 20 µM (A549 [2]): 40%

SMILES: O=C1NC(=O)N(c2ccccc2)/C1=C/c1ccccc1
- inhibition at 20 µM (A549 [2]): 18%

SMILES: CCCCN1C(=O)NC(=O)/C1=C/c1ccc(Cl)cc1
- inhibition at 20 µM (A549 [2]): 26%

SMILES: O=C1NC(=O)N(c2ccccc2)/C1=C\c1ccccc1
- inhibition at 20 µM (A549 [2]): 26%

SMILES: CN1C(=O)/C(=C/c2ccccc2)N(CCc2ccccc2)C1=O
- fold change (FC) (A549 [1]): 1
- inhibition at 20 µM (A549 [2]): 45%

SMILES: CC(=O)Nc1ccc(/C=C2/C(=O)NC(=O)N2CCc2ccccc2)cc1
- inhibition at 20 µM (A549 [2]): 32%

SMILES: COc1ccc(/C=C2\C(=O)NC(=O)N2CCc2ccccc2)cc1
- fold change (FC) (A549 [1]): 1
- inhibition at 20 µM (A549 [2]): 35%

SMILES: O=C1NC(=O)N(CCc2cccc(Cl)c2)/C1=C/c1ccccc1
- inhibition at 20 µM (A549 [2]): 10%

SMILES: CN1C(=O)/C(=C\c2ccccc2)N(CCc2ccccc2)C1=O
- fold change (FC) (A549 [1]): 1
- inhibition at 20 µM (A549 [2]): 31%

SMILES: O=C1NC(=O)N(CCc2ccccc2)/C1=C\c1ccccc1
- fold change (FC) (A549 [1]): 1.3
- inhibition at 20 µM (A549 [2]): 42%
